Measurements published in PubChem BioAssay AID504533 (Broad Institute, 2011).
Where “and” joins values, the source holds several entries; their conditions need not be identical. Identical values can stand only once. Records with an inconclusive call do not appear. Calls of active or inactive are those of the source.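 How the source made its calls: active means compound whose fitted half-maximal viability-loss concentration is within ten times its top tested dose in every test run; inconclusive means test runs disagree, or a weak flat or poorly fitted curve; inactive means every test run inactive.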

Test system: not listed separately
Test: cytotoxicity in HMLE_sh_eGFP control cells, dose response, counter-screen for breast cancer stem cell project, cell-based, luminescence, powder samples, set 5 (AID 504533)
Settings: HMLE_sh_eGFP viability, CellTiter-Glo luminescence, 72 h; at 19.5 µM (top of the series)
Outline: (§1)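 System – HMLE_sh_eGFP control cell line · Buffer or medium – serum-free CSC medium · Dosing – 100 nL compound per well · Schedule – about 72 h compound exposure at 37 °C · Technique – luminescent ATP assay (CellTiter-Glo) · Control set – DMSO neutral control, 160 µM puromycin positive control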
For CC(C)NC(=O)c1ccc(COc2ccccc2)o1, the activity change, negative = viability loss was -2.28% (inactive).
With COCc1ccc(C(=O)Nc2nc(C)cs2)o1 the activity change, negative = viability loss was 15.3% (inactive).
For CC(C)c1ccc(/C=C/C(=O)Nc2nc3ccccc3s2)cc1, the activity change, negative = viability loss was -0.373% (inactive).
In the case of Cc1cc(Br)ccc1OCC(=O)N/N=C/c1ccc[nH]1, the activity change, negative = viability loss is reported as -25.7% (inactive).
For O=C(Nc1nncs1)c1ccc(COc2ccccc2)o1, the activity change, negative = viability loss was 3.92% (inactive).
In the case of N#Cc1ccc(/C=C/C(=O)NC2=NCCS2)cc1, the activity change, negative = viability loss is reported as -10.2% (inactive).
With Cc1csc(NC(=O)c2ccc(CS(=O)(=O)c3ccccc3)o2)n1 the activity change, negative = viability loss was -13.3% (inactive).
In the case of Cc1csc(NC(=O)c2ccc(COC(C)C)o2)n1, the activity change, negative = viability loss is reported as -0.134% (inactive).
For Cc1csc(NC(=O)c2ccc(COc3ccccc3S(C)(=O)=O)o2)n1, the activity change, negative = viability loss was 2.08% (inactive).
In the case of Cc1coc(NC(=O)c2ccc(COc3ccccc3)o2)n1, the activity change, negative = viability loss is reported as 3.69% (inactive).
With CCN(CC)C(=O)c1ccc(COc2ccccc2)o1 the activity change, negative = viability loss was 6.38% (inactive).
In the case of Cc1csc(NC(=O)c2ccc(COC(C)(C)C)o2)n1, the activity change, negative = viability loss is reported as -4.37% (inactive).
In the case of C/C(=C\C(=O)NC1=NCCS1)c1ccc(C)cc1, the activity change, negative = viability loss is reported as -3.46% (inactive).
For Cn1c(C(=O)NC2=NCCS2)cc2ccccc21, the activity change, negative = viability loss was -5.73% (inactive).
With Cc1coc(NC(=O)/C=C/c2ccc(C(C)C)cc2)n1 the activity change, negative = viability loss was -6.75% (inactive).
In the case of Cc1cc(C)c(OCC(=O)N/N=C/c2ccc[nH]2)c(C)c1, the activity change, negative = viability loss is reported as 1.17% (inactive).
For CC(C)c1ccc(/C=C/C(=O)N(C)C2=NCCS2)cc1, the activity change, negative = viability loss was 10.1% (inactive).
With C/C(=C\C(=O)NC1=NCCS1)c1ccc(CC(C)C)cc1 the activity change, negative = viability loss was 17.8% (inactive).
With N#Cc1cnc(NC(=O)c2ccc(COc3ccccc3)o2)s1 the activity change, negative = viability loss was -1.72% (inactive).

Same assay, conditions: HMLE_sh_eGFP viability, CellTiter-Glo luminescence, 72 h; at 30 µM (top of the series)
In the case of Cc1ccc2cc(C(=O)NC3=NCCS3)n(C)c2c1, the activity change, negative = viability loss is reported as -4.12% (inactive).

Test system: HMLE_sh_eGFP viability, CellTiter-Glo luminescence, 72 h
Test: as above
Settings: not given
Outline: as §1
Work on Cc1csc(NC(=O)c2ccc(CCc3ccccc3)o2)n1 yielded an AC50 of 9.08 µM.
For Cc1cccc(OCc2ccc(C(=O)Nc3nc(C)cs3)o2)c1, the AC50 was 0.656 µM and 4.39 µM.
COc1cccc(OCc2ccc(C(=O)Nc3nc(C)cs3)o2)c1 gave an AC50 of 2.64 µM.
In the case of Cc1csc(NC(=O)c2ccc(CNc3ccccc3)o2)n1, the AC50 is reported as 5.09 µM.
CC(C)Cc1ccc(/C=C/C(=O)NC2=NCCS2)cc1 gave an AC50 of 3.27 µM.
Cc1csc(NC(=O)c2ccc(COCc3ccccc3)o2)n1 gave an AC50 of 19.6 µM.
